Measured values: ChEMBL document CHEMBL1629563, “Pharmacokinetic and safety evaluation of BILR 355, a second-generation nonnucleoside reverse transcriptase inhibitor, in healthy volunteers” (Antimicrob Agents Chemother, 2008)

Tests used:
[1] = Drug excretion in healthy human urine assessed as unchanged drug at 75 mg, po administered as single dose coadministered with 100 mg of ritonavir by high-pressure liquid chromatography-tandem mass spectrometry/mass spectrometry method; format: ADME, organism-based; conditions: read-out: Drug uptake
Procedure, shortened: (§1)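 Ritonavir 100 mg was given 10 h before and with one oral dose of BILR 355 in PEG solution. Urine was collected by weight as predose blank, then 0-6, 6-24 and 24-72 h, stored at −20°C and assayed by LC-MS/MS. fe = unchanged drug excreted (Ae) as a percentage of dose. Line 50: high-fat breakfast 30 min before dosing.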

[2] = AUC (0 to last) in healthy human at 62.5 mg, po administered as single dose coadministered with 100 mg of ritonavir; format: ADME, organism-based; parameters: dose 62.5 mg, time 0 - last, route oral; conditions: plasma
Procedure, shortened: (§2)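 Healthy male volunteers, fasted. Ritonavir 100 mg given 10 h before and again together with single oral BILR 355 in PEG solution. EDTA plasma sampled predose to 144 h. LC-MS/MS assay after protein precipitation. Noncompartmental analysis, AUC by linear up/log down trapezoidal rule; Vss = CL/F·(MRTp.o. − 1/Ka).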

Homo sapiens [3] = assay: Toxicity in healthy human assessed as occurrence of migraine at 5 mg, po administered as single dose relative to control; format: organism-based; conditions: in vivo
[4] = AUC (0 to last) in healthy human at 5 mg, po administered as single dose; format: ADME, organism-based; parameters: dose 5 mg, time 0 - last, route oral; conditions: plasma
Procedure, shortened: (§3)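 Healthy male volunteers, six active plus two placebo per dose group, single oral dose in PEG solution with 200 ml water after overnight fast; breakfast 60 to 90 min post-dose. EDTA plasma sampled predose to 144 h. Assayed by validated LC-MS/MS after protein precipitation. Noncompartmental analysis, AUC by linear up/log down trapezoidal rule; Vss = CL/F·(MRTp.o. − 1/Ka).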

Homo sapiens [5] = assay: Toxicity in healthy human assessed as occurrence of headache at 5 mg, po administered as single dose relative to control; format: organism-based; conditions: in vivo
[6] = Apparent volume of distribution in terminal phase in healthy human at 62.5 mg, po administered as single dose coadministered with 100 mg of ritonavir; format: ADME, organism-based; conditions: in vivo, read-out: Vz/F
Procedure, shortened: (§4)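 Healthy male volunteers, fasted overnight, got one oral dose of BILR 355 in PEG solution with 200 ml water. Ritonavir 100 mg was given 10 h before and again with the dose. Plasma was sampled (EDTA) from predose to 144 h and assayed by validated LC-MS/MS. Cmax and Vz/F came from noncompartmental analysis. Vss/F = CL/F·(MRTp.o. − 1/Ka), with Ka from compartmental modelling.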

[7] = Half life in healthy human at 62.5 mg, po administered as single dose coadministered with 100 mg of ritonavir; format: ADME, organism-based; conditions: in vivo
[8] = Renal clearance in healthy human at 25 mg, po administered as single dose by high-pressure liquid chromatography-tandem mass spectrometry/mass spectrometry method; format: ADME, organism-based, Kidney; conditions: in vivo, read-out: CL_renal (converted)
[9] = AUC (0 to last) in healthy human at 37.5 mg, po administered as single dose coadministered with 100 mg of ritonavir; format: ADME, organism-based; parameters: dose 37.5 mg, route oral, time 0 - last; conditions: plasma; procedure, shortened: as §2
Homo sapiens [10] = assay: Toxicity in healthy human assessed as occurrence of diarrhea at 12.5 mg, po administered as single dose coadministered with 100 mg of ritonavir; format: organism-based; conditions: in vivo
[11] = Drug excretion in healthy human urine assessed as unchanged drug at 5 mg, po administered as single dose coadministered with 100 mg of ritonavir by high-pressure liquid chromatography-tandem mass spectrometry/mass spectrometry method; format: ADME, organism-based; conditions: read-out: Drug uptake; procedure, shortened: as §1
[12] = Apparent volume of distribution in terminal phase in healthy human at 37.5 mg, po administered as single dose coadministered with 100 mg of ritonavir; format: ADME, organism-based; conditions: in vivo, read-out: Vz/F; procedure, shortened: as §4
[13] = Cmax in healthy human at 62.5 mg, po administered as single dose coadministered with 100 mg of ritonavir by high-pressure liquid chromatography-tandem mass spectrometry/mass spectrometry method; format: ADME, organism-based; parameters: dose 62.5 mg, route oral; conditions: in vivo; procedure, shortened: as §4
[14] = Apparent volume of distribution in terminal phase in healthy human at 25 mg, po administered as single dose; format: ADME, organism-based; conditions: in vivo, read-out: Vz/F
Procedure, shortened: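 Single fasting oral dose of BILR 355 in PEG solution with 200 ml tap water, given to healthy males. Standard breakfast came 60-90 min after the dose. EDTA plasma was sampled predose to 144 h, stored below −18°C and assayed by LC-MS/MS after protein precipitation. Noncompartmental analysis gave Vz/F. Vss/F = CL/F·(MRTp.o. − 1/Ka), with Ka from compartmental modelling.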

Homo sapiens [15] = assay: Toxicity in healthy human assessed as occurrence of diarrhea at 87.5 mg, po administered as single dose coadministered with 100 mg of ritonavir; format: organism-based; conditions: in vivo
Homo sapiens [16] = assay: Toxicity in healthy human assessed as occurrence of aphthous stomatitis at 75 mg, po administered as single dose coadministered with 100 mg of ritonavir; format: organism-based; conditions: in vivo
Homo sapiens [17] = assay: Toxicity in healthy human assessed as occurrence of headache at 25 mg, po administered as single dose relative to control; format: organism-based; conditions: in vivo
[18] = Apparent volume of distribution at steady state in healthy human at 25 mg, po administered as single dose coadministered with 100 mg of ritonavir; format: ADME, organism-based; conditions: in vivo, read-out: Vss/F; procedure, shortened: as §4
[19] = AUC (0 to infinity) in healthy human at 100 mg, po administered as single dose; format: ADME, organism-based; parameters: dose 100 mg, time infinity, route oral; conditions: plasma; procedure, shortened: as §3
Homo sapiens [20] = assay: Toxicity in healthy human assessed as occurrence of flatulence at 50 mg, po administered as single dose relative to control; format: organism-based; conditions: in vivo
Homo sapiens [21] = assay: Toxicity in healthy human assessed as occurrence of fatigue at 50 mg, po administered as single dose coadministered with 100 mg of ritonavir; format: organism-based; conditions: in vivo
[22] = AUC (0 to infinity) in healthy human at 12.5 mg, po administered as single dose; format: ADME, organism-based; parameters: dose 12.5 mg, route oral, time infinity; conditions: plasma; procedure, shortened: as §3
Homo sapiens [23] = assay: Toxicity in healthy human assessed as occurrence of herpes simplex at 75 mg, po administered as single dose relative to control; format: organism-based; conditions: in vivo
[24] = Tmax in healthy human at 25 mg, po administered as single dose; format: ADME, organism-based; conditions: in vivo
[25] = AUC (0 to last) in healthy human at 25 mg, po administered as single dose; format: ADME, organism-based; parameters: dose 25 mg, route oral, time 0 - last; conditions: plasma; procedure, shortened: as §3
[26] = Renal clearance in healthy human at 12.5 mg, po administered as single dose by high-pressure liquid chromatography-tandem mass spectrometry/mass spectrometry method; format: ADME, organism-based, Kidney; conditions: in vivo, read-out: CL_renal (converted)
Homo sapiens [27] = assay: Apparent oral clearance in healthy human at 75 mg, po administered as single dose; format: ADME, organism-based; conditions: in vivo; procedure, shortened: as §3
[28] = AUC (0 to infinity) in high fat fed healthy human at 50 mg, po administered as single dose coadministered with 100 mg of ritonavir; format: ADME, organism-based; parameters: dose 50 mg, time infinity, route oral; conditions: plasma
Procedure, shortened: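 Fed cohort of 6 healthy men given an FDA-type high-fat breakfast (about 150, 250 and 500 to 600 cal from protein, carbohydrate and fat) 30 min before dosing. Ritonavir 100 mg given 10 h earlier and again with the single oral dose in PEG solution. Plasma sampled to 144 h, LC-MS/MS, noncompartmental analysis.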

Homo sapiens [29] = assay: Toxicity in healthy human assessed as occurrence of increase in alanine aminotransferase level at 25 mg, po administered as single dose relative to control; format: organism-based; conditions: in vivo
[30] = Apparent volume of distribution in terminal phase in healthy human at 5 mg, po administered as single dose coadministered with 100 mg of ritonavir; format: ADME, organism-based; conditions: in vivo, read-out: Vz/F; procedure, shortened: as §4
Homo sapiens [31] = assay: Toxicity in healthy human assessed as occurrence of aphthous stomatitis at 50 mg, po administered as single dose coadministered with 100 mg of ritonavir; format: organism-based; conditions: in vivo

Molecule `CCN1c2ncc(CCOc3cc[n+]([O-])c4ccccc34)cc2C(=O)N(C)c2cccnc21` [BILR 355] has a dose excreted [1] of 5.44%, an AUC(0-t) [2] of 7480 ng·h/mL and an Activity (Homo sapiens [3]) of 0%. It also gave an AUC(0-t) [4] of 13.6 ng·h/mL, an Activity (Homo sapiens [5]) of 0% and a Vd/F [6] of 118 L. It also gave a half-life [7] of 9.73 h, a CL renal [8] of 11.5 mL/min and an AUC(0-t) [9] of 5800 ng·h/mL. For the same molecule, the Activity (Homo sapiens [10]) was 0%, the dose excreted [11] was 4.78% and the Vd/F [12] was 104 L. For the same molecule, the Cmax [13] was 653 ng/mL, the Vd/F [14] was 1040 L and the Activity (Homo sapiens [15]) was 16.7%. The Activity (Homo sapiens [16]) was 0%, the Activity (Homo sapiens [17]) was 16.7% and the Vd/F [18] was 102 L. The AUC(0-inf) [19] was 1310 ng·h/mL, the Activity (Homo sapiens [20]) was 0% and the Activity (Homo sapiens [21]) was 0%. The AUC(0-inf) [22] was 71.8 ng·h/mL, the Activity (Homo sapiens [23]) was 0% and the Tmax [24] was 0.833 h. For the same molecule, the AUC(0-t) [25] was 128 ng·h/mL, the CL renal [26] was 6.85 mL/min and the CL/F (Homo sapiens [27]) was 272 L/h. It also gave an AUC(0-inf) [28] of 8300 ng·h/mL, an Activity (Homo sapiens [29]) of 0% and a Vd/F [30] of 153 L. The Activity (Homo sapiens [31]) was 0%.
